According to ChEMBL document CHEMBL1130018, “Synthesis and anticonvulsant activities of 3,3-dialkyl- and 3-alkyl-3-benzyl-2-piperidinones (delta-valerolactams) and hexahydro-2H-azepin-2-ones (epsilon-caprolactams)” (J Med Chem, 1997):

How the values were obtained:
[1] = Protective Index (PI) determined as the ratio of toxic dose (TD50) and effective dose (ED50 (MES)); format: ADME; details: mouse; read-out: PI
Summary of the method: (§1)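 The protective index was calculated as rotorod TD50 divided by the ED50 against PTZ- or MES-induced seizures. All values come from i.p. dosing in 30% polyethylene glycol in mice, six per dose.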

[2] = Protective Index (PI) determined as the ratio of toxic dose (TD50) and effective dose (ED50 (PTZ)); format: ADME; details: mouse; read-out: PI; summary of the method: as §1
[3] = target: GABA-A receptor; anion channel; test: Ability to displace radioligand [35S]TBPS from Gamma-aminobutyric acid A receptor binding site in rat brain membranes; format: cell membranes
Summary of the method: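 Values are mean and range from duplicate experiments, each run in triplicate. For some lactams the values are mean ± SEM of three experiments run in triplicate. Read-out is IC50 (mM) for displacement of [35S]TBPS.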

[4] = Neurotoxicity was evaluated by a rotarod test; format: toxicity; details: mouse
Summary of the method: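 Mice were given at least four i.p. doses of compound in 30% polyethylene glycol at 0.01 mL/g, with six per dose, then tested on the rotorod. TD50 is the dose at which 50% failed, with 95% fiducial limits. Where these could not be calculated, the highest all-nontoxic dose and the lowest all-toxic dose are given instead.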

Rattus norvegicus [5] = species on record: Rattus norvegicus; test: Antagonism of compound (200 uM) induced potentiation of 3 uM GABA-mediated chloride currents in cultured rat hippocampal neurons; format: functional
Summary of the method: (§2)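 Whole-cell peak current evoked by 3 μM GABA, with test compound alone or with 3 mM α-isopropyl-α-methyl-γ-butyrolactone, in cultured rat hippocampal neurons. Each peak was normalized to the peak from 3 μM GABA alone on the same cell, with 100% meaning no change. Values are mean ± SEM over 5–14 cells. Alone vs plus antagonist was compared by Student's t test.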

[6] = target: GABA-A receptor; anion channel (Rattus norvegicus) (UniProt O09028+P15431+P18506+P18508+P19969+P20236+P23574+P23576+P28471+P28473+P30191+P62813+P63079+P63138+Q91ZM7+Q9ES14); test: Induced potentiation of 3 uM GABA-mediated chloride currents at 1 mM in the presence of 3 mM alpha-IMGBL (picrotoxin antagonist); format: functional; summary of the method: as §2
Mus musculus [7] = species on record: Mus musculus; test: Anticonvulsant activity expressed as dose at which 50% of the mice were protected from tonic hindlimb seizures induced by maximal electroshock (MES); format: functional
Summary of the method: (§3)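 Mice were given at least four doses, with six animals per dose. Compound was dissolved in 30% polyethylene glycol and injected i.p. at 0.01 mL/g body weight. Challenge was pentylenetetrazole 85 mg/kg (clonic seizures) or maximal electroshock (tonic hindlimb extension). ED50 is the dose protecting 50%, with 95% fiducial limits.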

Mus musculus [8] = test: Anticonvulsant activity expressed as dose at which 50% of the mice were protected from clonic seizures induced by pentylenetetrazole (85 mg/Kg); format: functional; summary of the method: as §3
Rattus norvegicus [9] = species on record: Rattus norvegicus; test: Antagonism of compound (300 uM) induced potentiation of 3 uM GABA-mediated chloride currents in cultured rat hippocampal neurons; format: functional; summary of the method: as §2
Mus musculus [10] = test: Anticonvulsant activity expressed as dose at which 50% of the mice were protected from clonic seizures induced by pentylenetetrazole (85 mg/Kg); cytotoxicity observed at 300 mg/kg; format: functional
Rattus norvegicus [11] = species on record: Rattus norvegicus; test: Antagonism of compound (600 uM) induced potentiation of 3 uM GABA-mediated chloride currents in cultured rat hippocampal neurons; format: functional
Summary of the method: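 Cultured rat hippocampal neurons. Test compound was applied with 3 μM GABA, with and without α-isopropyl-α-methyl-γ-butyrolactone (3 mM). Peak current was normalized to the peak from 3 μM GABA alone on the same cell, where 100% means no change. Mean ± SEM over N cells; Student's t test compared compound alone with compound plus antagonist.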

Rattus norvegicus [12] = species on record: Rattus norvegicus; test: Antagonism of compound (1 mM) induced potentiation of 3 uM GABA-mediated chloride currents in cultured rat hippocampal neurons; format: functional; summary of the method: as §2

Structure (SMILES)	selectivity ratio [1]	selectivity ratio [2]	IC50 [3] [µM]	TD50 [4] [mg/kg]	Response (Rattus norvegicus [5]) [%]	Response [6] [%]	ED50 (Mus musculus [7]) [mg/kg]	ED50 (Mus musculus [8]) [mg/kg]	Response (Rattus norvegicus [9]) [%]	ED50 (Mus musculus [10]) [mg/kg]	Response (Rattus norvegicus [11]) [%]	Response (Rattus norvegicus [12]) [%]
CCC1(CC)CCNC1=O	1.49	5.65										
CCC1(CC)CCCCNC1=O	0.74	0.58	380	131	117	105	178	226				
CC1CCCNC1=O (configuration not stated)			27700	> 600								
CCC1(Cc2ccccc2)CCCNC1=O (configuration not stated)	1.47	1.69	270	103		93	70		138			
CCC1CCCCNC1=O (configuration not stated)	0.58	0.69	3200	145			249	210				
O=C1CCCCCN1 [CAPROLACTAM]	< 1	< 1	17400	< 300			> 300			> 300		
CCC1(c2ccccc2)C(=O)NC(=O)NC1=O [PHENOBARBITAL]	5.18	4		88			17					
CCC1(Cc2ccccc2)CCCCNC1=O (configuration not stated)			90	> 100		107	> 100	> 100			128	
O=C1NCCC1Cc1ccccc1 (configuration not stated)	3.51	2.03										
CC1(Cc2ccccc2)CCCNC1=O (configuration not stated)	2.5	2.23	730	125			50					
CCC1(C)CCCNC1=O (configuration not stated)	1.9	2.25	4410	378			199	168				
CCC1(CC)CCCNC1=O	3.06	4.46	1310	165		102	54	37				142
CCC1CCCNC1=O (configuration not stated)	> 0.59	> 1.09	8780	> 325			550	297				
O=C1CCCCN1			197000	> 600			> 600					
CCCC(CCC)C(=O)O [VALPROIC ACID]							206					
CCC1(C)CC(=O)NC1=O (configuration not stated) [ETHOSUXIMIDE]	< 0.67	2.35		378			> 562					
O=C1NCCCC1Cc1ccccc1 (configuration not stated)	7.05	3.52	1440	289			41	82				
